Experimental data from ChEMBL document CHEMBL4028895, “Structure-Activity Relationships and Biological Characterization of a Novel, Potent, and Serum Stable C-X-C Chemokine Receptor Type 4 (CXCR4) Antagonist” (J Med Chem, 2017).
pIC50: −log10 of the molar value. Activity calls are given as the source filed them. The rule behind the calls is not given here. Positions of bridges follow the written chain, without caps; N, C: chain ends. Non-standard residues stand in square brackets, D forms with d. Residues, ends and D or L forms follow the SMILES beside them. 2Nal = N[C@@H](Cc1ccc2ccccc2c1)C(=O)O; Pen = CC(C)(S)[C@H](N)C(=O)O

Tests used:
[1] = target: T1, C-X-C chemokine receptor type 4 (Homo sapiens, UniProt P61073); assay: Inhibition of anti-CXCR4 PE antibody clone 12G5 binding to CXCR4 in human CCRF-CEM cells preincubated for 30 mins followed by anti-CXCR4 PE antibody clone 12G5 addition measured after 30 mins by flow cytometric method; format: cell-based
T1 sequence (P61073 whole entry): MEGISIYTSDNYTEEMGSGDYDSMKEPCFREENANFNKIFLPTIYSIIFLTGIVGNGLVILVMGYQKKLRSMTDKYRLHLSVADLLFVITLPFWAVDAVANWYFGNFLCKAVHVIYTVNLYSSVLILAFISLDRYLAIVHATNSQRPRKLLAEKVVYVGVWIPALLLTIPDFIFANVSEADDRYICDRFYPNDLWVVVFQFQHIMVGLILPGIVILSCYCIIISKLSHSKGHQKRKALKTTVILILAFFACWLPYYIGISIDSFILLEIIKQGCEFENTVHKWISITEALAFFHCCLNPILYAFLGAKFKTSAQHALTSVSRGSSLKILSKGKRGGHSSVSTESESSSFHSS
Procedure, shortened: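 5×10^5 CCRF-CEM cells (human T leukemia, CXCR4-overexpressing) were preincubated with peptide (10 pM–10 μM) in PBS with 0.2% BSA and 0.1% NaN3 for 30 min at 37 °C, 5% CO2. They were then labeled 30 min with anti-CXCR4 PE antibody (clone 12G5) and read by flow cytometry.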

[2] = Metabolic stability in 90% human serum assessed as parent compound remaining at 1 mM measured at 15 mins by ESI-RP-HPLC method; format: ADME, cell-free; conditions: read-out: Stability
Procedure, shortened: (§1)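 Peptide water solution (1 mM, 10 μL) mixed with 90 μL human serum, giving 0.1 mM peptide in 90% serum, at 37 °C. Aliquots taken at 0, 15, 30, 60, 90 and 120 min. Proteins precipitated with ACN (0.1% TFA) and spun 12 000 rpm, 15 min, 4 °C. Supernatant run on ESI-RP-HPLC; relative amount from A230 peak integration.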

[3] = Metabolic stability in 90% human serum assessed as parent compound remaining at 1 mM measured at 30 mins by ESI-RP-HPLC method; format: ADME, cell-free; conditions: read-out: Stability; procedure, shortened: as §1
[4] = Metabolic stability in 90% human serum assessed as parent compound remaining at 1 mM measured at 60 mins by ESI-RP-HPLC method; format: ADME, cell-free; conditions: read-out: Stability; procedure, shortened: as §1
[5] = Metabolic stability in 90% human serum assessed as parent compound remaining at 1 mM measured at 90 mins by ESI-RP-HPLC method; format: ADME, cell-free; conditions: read-out: Stability; procedure, shortened: as §1
[6] = Metabolic stability in 90% human serum assessed as parent compound remaining at 1 mM measured at 120 mins by ESI-RP-HPLC method; format: ADME, cell-free; conditions: read-out: Stability; procedure, shortened: as §1
[7] = target: T2, C-X-C chemokine receptor type 3 (Homo sapiens) (UniProt P49682); assay: Inhibition of anti-CXCR3 FITC antibody clone 1C6/clone 49801 binding to CXCR3 in human COLO205 cells at 0.01 to 10 uM preincubated for 30 mins followed by anti-CXCR3 FITC antibody clone 1C6/clone 49801 addition measured after 30 mins by flow cytometric method; format: cell-based
T2 sequence (whole entry): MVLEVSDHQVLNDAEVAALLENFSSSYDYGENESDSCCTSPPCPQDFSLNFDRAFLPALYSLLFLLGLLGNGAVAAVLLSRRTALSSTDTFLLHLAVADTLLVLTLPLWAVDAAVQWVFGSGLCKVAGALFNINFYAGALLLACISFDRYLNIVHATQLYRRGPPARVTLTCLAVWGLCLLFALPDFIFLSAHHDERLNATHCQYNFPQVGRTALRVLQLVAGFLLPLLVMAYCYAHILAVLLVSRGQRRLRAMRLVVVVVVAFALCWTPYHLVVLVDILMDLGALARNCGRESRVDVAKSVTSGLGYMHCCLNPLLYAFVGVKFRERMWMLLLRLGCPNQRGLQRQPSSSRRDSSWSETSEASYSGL
Procedure, shortened: (§2)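 Selectivity runs: peptide preincubated 30 min at 37 °C, 5% CO2 in PBS with 0.2% BSA and 0.1% NaN3, then cells labeled with receptor antibody and read by flow cytometry. CXCR3: COLO205 colorectal cells, anti-CXCR3 FITC antibody. CXCR7: MCF-7 breast cells, anti-CXCR7 APC antibody (clone 11G8). Results given as mean ± SD.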

[8] = target: Atypical chemokine receptor 3 (Homo sapiens) (UniProt P25106); assay: Inhibition of anti-CXCR7 APC antibody clone 11G8 binding to CXCR7 in human MCF7 cells at 0.01 to 10 uM preincubated for 30 mins followed by anti-CXCR7 APC antibody clone 11G8 addition measured after 30 mins by flow cytometric method; format: cell-based; procedure, shortened: as §2
Chain of Atypical chemokine receptor 3 (Homo sapiens) (P25106 whole entry): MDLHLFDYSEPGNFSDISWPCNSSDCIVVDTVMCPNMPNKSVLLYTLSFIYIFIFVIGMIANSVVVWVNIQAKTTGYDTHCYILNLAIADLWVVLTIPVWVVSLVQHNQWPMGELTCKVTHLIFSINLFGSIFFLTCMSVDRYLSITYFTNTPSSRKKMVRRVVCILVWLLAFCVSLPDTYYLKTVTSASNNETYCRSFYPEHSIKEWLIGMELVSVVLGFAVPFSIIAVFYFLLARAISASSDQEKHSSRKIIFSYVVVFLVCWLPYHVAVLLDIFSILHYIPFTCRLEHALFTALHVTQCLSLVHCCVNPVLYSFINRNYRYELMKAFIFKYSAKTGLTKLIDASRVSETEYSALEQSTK

[9] = target: T1, C-X-C chemokine receptor type 4; conditions: 1 to 100 nM
[10] = target: T1, C-X-C chemokine receptor type 4; conditions: 10 nM
[11] = target: T1, C-X-C chemokine receptor type 4; conditions: 10 nM; remark: listed apart in the source
[12] = target: T1, C-X-C chemokine receptor type 4; conditions: 10 nM; remark: listed apart in the source
[13] = test system: Serum; assay: Drug level in 90% human serum treated with (4R,7S,10S,13S,16R)-16-((S)-2-((S)-2-amino-5-guanidinopentanamido)propanamido)-7,10-dibenzyl-13-(3-guanidinopropyl)-6,9,12,15-tetraoxo-1,2-dithia-5,8,11,14-tetraazacycloheptadecane-4-carboxylic acid at 1 mM after 30 mins by ESI-RP-HPLC method; format: ADME, cell-free; conditions: 0.5 h, 1000 µM; procedure, shortened: as §1
[14] = test system: Serum; assay: Drug level in 90% human serum treated with (4R,7S,10S,13S,16R)-16-((S)-2-((S)-2-amino-5-guanidinopentanamido)propanamido)-7,10-dibenzyl-13-(3-guanidinopropyl)-6,9,12,15-tetraoxo-1,2-dithia-5,8,11,14-tetraazacycloheptadecane-4-carboxylic acid at 1 mM after 15 mins by ESI-RP-HPLC method; format: ADME, cell-free; conditions: 0.25 h, 1000 µM; procedure, shortened: as §1
[15] = target: T1, C-X-C chemokine receptor type 4; assay: Displacement of [125I]-CXCL12 from CXCR4 in human CCRF-CEM cells after 1 hr by gamma counting method; format: cell-based
Procedure, shortened: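 CCRF-CEM cells suspended in binding buffer (PBS, 5 mM MgCl2, 1 mM CaCl2, 0.25% BSA, pH 7.4) with competitor from 10 pM to 10 μM and 60 pM 125I-CXCL12 (2200 Ci/mmol) tracer. Bound radioactivity counted on a γ counter after 1 h at 4 °C, expressed as percent of total counts. One-site fit gave IC50; mean ± SD of three experiments.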

Compound: CC(=O)N[C@@H](CCCNC(=N)N)C(=O)N[C@@H](C)C(=O)N[C@H]1C(=O)N[C@@H](CCCNC(=N)N)C(=O)N[C@@H](Cc2ccccc2)C(=O)N[C@@H](Cc2ccccc2)C(=O)N[C@H](C(=O)O)CSSC1(C)C
- pIC50 [1]: < 5.00

Compound: CC(=O)N[C@@H](CCCNC(=N)N)C(=O)N[C@@H](C)C(=O)N[C@@H]1CSSC(C)(C)[C@@H](C(=O)O)NC(=O)[C@H](Cc2ccccc2)NC(=O)[C@H](Cc2ccc3ccccc3c2)NC(=O)[C@H](CCCNC(=N)N)NC1=O
- pIC50 [1]: 7.66

Compound: CC(=O)N[C@@H](CCCNC(=N)N)C(=O)N[C@@H](C)C(=O)N[C@@H]1CSSC(C)(C)[C@@H](C(=O)O)NC(=O)[C@H](Cc2cccc3ccccc23)NC(=O)[C@H](Cc2ccccc2)NC(=O)[C@H](CCCNC(=N)N)NC1=O
- pIC50 [1]: 6.74

Compound: CC(=O)N[C@@H](CCCNC(=N)N)C(=O)N[C@@H](C)C(=O)N[C@@H]1CSSC(C)(C)[C@@H](C(=O)O)NC(=O)[C@H](Cc2ccc(O)cc2)NC(=O)[C@H](Cc2ccccc2)NC(=O)[C@H](CCCNC(=N)N)NC1=O
- pIC50 [1]: 6.44

Compound: CC(=O)N[C@@H](CCCNC(=N)N)C(=O)N[C@@H](C)C(=O)N[C@@H]1CSSC(C)(C)[C@@H](C(=O)O)NC(=O)[C@H](Cc2ccccc2)NC(=O)[C@H](Cc2ccc([N+](=O)[O-])cc2)NC(=O)[C@H](CCCNC(=N)N)NC1=O
- pIC50 [1]: 6.68

Compound: CC(=O)N[C@@H](CCCNC(=N)N)C(=O)N[C@@H](C)C(=O)N[C@H]1C(=O)N[C@@H](CCCNC(=N)N)C(=O)N[C@@H](Cc2ccccc2)C(=O)N[C@@H](Cc2ccccc2)C(=O)N[C@H](C(=O)O)C(C)(C)SSC1(C)C
- pIC50 [1]: 5.82

Compound: CC(=O)N[C@@H](CCCNC(=N)N)C(=O)N[C@@H](C)C(=O)N[C@@H]1CSSC(C)(C)[C@@H](C(=O)O)NC(=O)[C@H](Cc2ccccc2)NC(=O)[C@H](Cc2cnc[nH]2)NC(=O)[C@H](CCCNC(=N)N)NC1=O
- pIC50 [1]: < 5.00

Compound: CC(=O)N[C@@H](CCCNC(=N)N)C(=O)N[C@@H](C)C(=O)N[C@@H]1CSSC(C)(C)[C@@H](C(=O)O)NC(=O)[C@H](Cc2ccccc2)NC(=O)[C@H](Cc2cccc3ccccc23)NC(=O)[C@H](CCCNC(=N)N)NC1=O
- pIC50 [1]: 5.43

Compound: CC(=O)N[C@@H](CCCNC(=N)N)C(=O)N[C@@H](C)C(=O)N[C@@H]1CSSC(C)(C)[C@@H](C(=O)O)NC(=O)[C@H](Cc2cnc[nH]2)NC(=O)[C@H](Cc2ccccc2)NC(=O)[C@H](CCCNC(=N)N)NC1=O
- pIC50 [1]: 8.22

Compound: C[C@H](NC(=O)[C@@H](N)CCCNC(=N)N)C(=O)N[C@H]1CSSC[C@@H](C(=O)O)NC(=O)[C@H](Cc2ccccc2)NC(=O)[C@H](Cc2ccccc2)NC(=O)[C@H](CCCNC(=N)N)NC1=O (H-RACRFFC-OH; disulfide 3-7)
- pIC50 [1]: 5.21
- remaining at 0.25 h, 1000 µM [2]: 67%
- remaining at 0.5 h, 1000 µM [3]: 0%
- remaining at 1 h, 1000 µM [4]: 0%
- remaining at 1.5 h, 1000 µM [5]: 0%
- remaining at 2 h, 1000 µM [6]: 0%

Compound: CC(=O)N[C@@H](CCCNC(=N)N)C(=O)N[C@@H](C)C(=O)N[C@@H]1CSSC(C)(C)[C@@H](C(=O)O)NC(=O)[C@H](Cc2ccccc2)NC(=O)[C@H](Cc2ccc(O)cc2)NC(=O)[C@H](CCCNC(=N)N)NC1=O
- pIC50 [1]: 5.67

Compound: CC(=O)N[C@@H](CCCNC(=N)N)C(=O)N[C@@H](C)C(=O)N[C@@H]1CSSC(C)(C)[C@@H](C(=O)O)NC(=O)[C@H](Cc2cnc[nH]2)NC(=O)[C@H](Cc2ccc3ccccc3c2)NC(=O)[C@H](CCCNC(=N)N)NC1=O (Ac-RA[dC]R[2Nal]H[Pen]-OH; disulfide 3-7)
- pIC50 [1]: 8.82
- inhibition [7]: inactive
- inhibition [8]: inactive
- remaining at 0.25 h, 1000 µM [2]: 100%
- remaining at 0.5 h, 1000 µM [3]: 100%
- remaining at 1 h, 1000 µM [4]: 100%
- remaining at 1.5 h, 1000 µM [5]: 100%
- remaining at 2 h, 1000 µM [6]: 100%
- inhibition [9]: Active
- inhibition [10]: Active
- inhibition [11]: inactive

Compound: CC(=O)N[C@@H](CCCNC(=N)N)C(=O)N[C@@H](C)C(=O)N[C@@H]1CSSC(C)(C)[C@@H](C(=O)O)NC(=O)[C@H](Cc2ccc3ccccc3c2)NC(=O)[C@H](Cc2ccccc2)NC(=O)[C@H](CCCNC(=N)N)NC1=O
- pIC50 [1]: 5.74

Compound: c1cc(CN2CCCNCCNCCCNCC2)ccc1CN1CCCNCCNCCCNCC1
- inhibition [12]: inactive

Compound: N=C(N)NCCC[C@@H]1NC(=O)[C@@H](N)CSSC[C@@H](C(=O)O)NC(=O)[C@H](Cc2ccccc2)NC(=O)[C@H](Cc2ccccc2)NC1=O (H-CRFFC-OH; disulfide 1-5)
- Drug metabolism [13]: Metabolite_Detected

Compound: CC(=O)N[C@@H](CCCNC(=N)N)C(=O)N[C@@H](C)C(=O)N[C@@H]1CSSC(C)(C)[C@@H](C(=O)O)NC(=O)[C@H](Cc2ccc([N+](=O)[O-])cc2)NC(=O)[C@H](Cc2ccccc2)NC(=O)[C@H](CCCNC(=N)N)NC1=O
- pIC50 [1]: < 5.00

Compound: C[C@H](N)C(=O)N[C@H]1CSSC[C@@H](C(=O)O)NC(=O)[C@H](Cc2ccccc2)NC(=O)[C@H](Cc2ccccc2)NC(=O)[C@H](CCCNC(=N)N)NC1=O (H-ACRFFC-OH; disulfide 2-6)
- Drug metabolism [14]: Metabolite_Detected

Compound: CC(=O)N[C@@H](CCCNC(=N)N)C(=O)N[C@@H](C)C(=O)N[C@@H]1CSSC(C)(C)[C@@H](C(=O)O)NC(=O)[C@H](Cc2ccccc2)NC(=O)[C@H](Cc2ccccc2)NC(=O)[C@H](CCCNC(=N)N)NC1=O
- pIC50 [1]: 7.40

Compound: CC(=O)N[C@@H](CCCNC(=N)N)C(=O)N[C@@H](C)C(=O)N[C@@H]1CSSC(C)(C)[C@@H](C(=O)O)NC(=O)[C@H](Cc2ccc(Cl)cc2)NC(=O)[C@H](Cc2ccccc2)NC(=O)[C@H](CCCNC(=N)N)NC1=O
- pIC50 [1]: 5.90

Compound: CC(=O)N[C@@H](CCCNC(=N)N)C(=O)N[C@@H](C)C(=O)N[C@@H]1CSSC[C@@H](C(=O)O)NC(=O)[C@H](Cc2ccccc2)NC(=O)[C@H](Cc2ccccc2)NC(=O)[C@H](CCCNC(=N)N)NC1=O (Ac-RA[dC]RFFC-OH; disulfide 3-7)
- pIC50 [1]: 7.28
- pIC50 [15]: 6.47

Compound: CC(=O)N[C@@H](CCCNC(=N)N)C(=O)N[C@@H](C)C(=O)N[C@@H]1CSSC(C)(C)[C@@H](C(=O)O)NC(=O)[C@H](Cc2ccccc2)NC(=O)[C@H](Cc2ccc(Cl)cc2)NC(=O)[C@H](CCCNC(=N)N)NC1=O
- pIC50 [1]: 7.15
